ChEMBL document CHEMBL1130140, “O6-(alkyl/aralkyl)guanosine and 2'-deoxyguanosine derivatives: synthesis and ability to enhance chloroethylnitrosourea antitumor action” (1997)

Assays:
M4Beu cell line [1] = assay: In vitro cytotoxicity against M4Beu cells when co-administered with 50 uM cystemustine.; format: functional; details: Homo sapiens, read-out: ED50 (the source's name)
Summary of the method: (§1)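 M4Beu cells were plated at 200 cells/dish and left to adhere 20 h. They were given compound at 0-400 µM (100 mM DMSO stock) for 4 h at 37 °C, then 50 µM cystemustine for 2 h at 37 °C, then grown 14 days. Methanol-fixed, crystal-violet-stained colonies (>50 cells) were counted. ED50 was read graphically from the concentration plot of survival decrease relative to cystemustine alone. Each dose ran ≥3 times in triplicate.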

M4Beu cell line [2] = assay: In vitro cytotoxicity in M4Beu cells after 4 hr exposure to 300 uM.; format: functional, Homo sapiens
Summary of the method: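 Colony-forming assay: M4Beu cells plated at 200 cells/dish, allowed to adhere 20 h, then exposed 4 h at 37 °C to compound at 300 µM (from 100 mM DMSO stock) with no cystemustine step. Medium then replaced, cells grown 14 days, fixed in methanol, stained with crystal violet. Colonies >50 cells counted; survival as percent of untreated control; at least three experiments in triplicate.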

M4Beu cell line [3] = assay: Effective dose of compound associated with cystemustine (50 uM), required to reduce by 50% cell survival rate (M4Beu cells); format: functional; details: Homo sapiens, read-out: ED50 (the source's name); summary of the method: as §1

| SMILES | EC50 (M4Beu cell line [1]) [µM] | Cell survival (M4Beu cell line [2]) [%] | EC50 (M4Beu cell line [3]) [µM] |
| --- | --- | --- | --- |
| CC(=O)Nc1nc(OCc2ccc(I)cc2)c2ncn(C3CC(OC(C)=O)C(COC(C)=O)O3)c2n1 (stereo not given) | 200 | – | – |
| CC(=O)Nc1nc(OCc2ccc(Br)cc2)c2ncn(C3CC(OC(C)=O)C(COC(C)=O)O3)c2n1 (stereo not given) | 216 | – | – |
| Nc1nc(OCc2ccccc2)c2nc[nH]c2n1 [6-O-BENZYLGUANINE] | 2 | 110 | – |
| CC(=O)Nc1nc(OC(c2ccccc2)c2ccccc2)c2ncn(C3O[C@H](CO)[C@@H](O)[C@H]3O)c2n1 (stereo not given in full) | 400 | – | – |
| Nc1nc(OCc2ccc(I)cc2)c2ncn(C3O[C@H](CO)[C@@H](O)[C@H]3O)c2n1 (stereo not given in full) | 122 | 100 | – |
| CC(=O)Nc1nc(OCc2ccc(I)cc2)c2ncn(C3CC(O)C(CO)O3)c2n1 (stereo not given) | 269 | – | – |
| CC(=O)Nc1nc(OCc2ccc(Br)cc2)c2ncn([C@H]3C[C@H](O)[C@@H](CO)O3)c2n1 | 211 | – | – |
| CC(=O)Nc1nc(OCc2ccc(Br)cc2)c2ncn(C3OC(COC(C)=O)C(OC(C)=O)C3OC(C)=O)c2n1 (stereo not given) | – | – | 400 |
